Active and inactive are the calls of the source. The rule behind the calls is not given here.
Experiments:
Human papillomavirus [1] = experiment: Antiviral activity against HPV 16 infected in mouse 3T3 cells assessed as decrease in viral DNA after 48 hrs by qRT-PCR analysis; type: functional, organism-based, Human papillomavirus 16; conditions: NIH3T3, 48 h
Method in brief: (§1)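 Assays run side by side over a range of polyamide concentrations for two days. Pseudo IC50 and IC90 are the polyamide concentrations that give a 50% or 90% drop in viral DNA.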

Human papillomavirus [2] = experiment: Antiviral activity against HPV 18 infected in mouse 3T3 cells assessed as decrease in viral DNA after 48 hrs by qRT-PCR analysis; type: functional, organism-based, human papillomavirus 18; conditions: NIH3T3, 48 h; method in brief: as §1
Human papillomavirus [3] = experiment: Antiviral activity against HPV 31 infected in mouse 3T3 cells assessed as decrease in viral DNA after 48 hrs by qRT-PCR analysis; type: functional, organism-based, Human papillomavirus type 31; conditions: NIH3T3, 48 h; method in brief: as §1
[4] = (§2) Binding affinity to HPV 18 CCTGG TATTAGTCAT TTTCC LCR DNA (7606 to 7615 nucleotides) after 4 hrs by DNase I footprinting assay; design: species or system human papillomavirus 18
Method in brief: (§3)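 Kd values derived from DNase I footprinting of HPV18 LCR DNA, each run at least in triplicate. Sites are read as the polyamide binding block flanked by 5 nt on each side.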

human papillomavirus 18 [5] = experiment: as §2; method in brief: as §3
[6] = Binding affinity to HPV 18 ACATA TTTTGAACAA TTGGC LCR DNA (7559 to 7568 nucleotides) after 4 hrs by DNase I footprinting assay; design: species or system human papillomavirus 18; method in brief: as §3
[7] = Binding affinity to HPV 18 CTTTGGCGCATATAA GGCGC LCR DNA (7585 to 7594 nucleotides) after 4 hrs by DNase I footprinting assay; design: species or system human papillomavirus 18; method in brief: as §3
human papillomavirus 18 [8] = experiment: Binding affinity to HPV 18 5'-TAGTCATTTT-3' LCR DNA (7609 to 7618 nucleotides) after 4 hrs by DNase I footprinting assay; method in brief: as §3
human papillomavirus 18 [9] = experiment: Binding affinity to HPV 18 CCT GGT ATTAG TCATT TTCCTG TCCAGGT LCR DNA (7619 to 7626 nucleotide) at 5 nM after 4 hrs by DNase I footprinting assay; method in brief: as §3
human papillomavirus 18 [10] = experiment: Binding affinity to (7619 nucleotide) of HPV 18 CCT GGT ATTAG TCATT TTCCTG TCCAGGT LCR DNA at 5 nM after 4 hrs by DNase I footprinting assay; method in brief: as §3
human papillomavirus 18 [11] = experiment: Binding affinity to HPV 18 CCT GG TATTAGTCATTTTCCTG TCCA G GT LCR DNA (7606 to 7615 nucleotide) at 50 nM after 4 hrs by DNase I footprinting assay; method in brief: as §3

SMILES | IC50 (Human papillomavirus [1]) [nM] | IC90 (Human papillomavirus [1]) [nM] | IC50 (Human papillomavirus [2]) [nM] | IC90 (Human papillomavirus [2]) [nM] | IC50 (Human papillomavirus [3]) [nM] | IC90 (Human papillomavirus [3]) [nM] | Kd [4] [nM] | Activity (human papillomavirus 18 [5]) | Kd [6] [nM] | Kd [7] [nM] | Activity (human papillomavirus 18 [8]) | Activity (human papillomavirus 18 [9]) | Activity (human papillomavirus 18 [10]) | Activity (human papillomavirus 18 [11])
CN(CCCN)CCCNC(=O)CCNC(=O)c1cc(NC(=O)c2cc(NC(=O)c3cc(NC(=O)c4cc(NC(=O)CCNC(=O)c5cc(NC(=O)c6cc(NC(=O)CCCNC(=O)c7cc(NC(=O)c8cc(NC(=O)c9cc(NC(=O)CCNC(=O)c%10cc(NC(=O)c%11cc(NC(=O)c%12nc(N=C(N)N)cn%12C)cn%11C)cn%10C)cn9C)cn8C)cn7C)cn6C)cn5C)cn4C)cn3C)cn2C)cn1C | 100 | 380 | 200 | 900 | 140 | 800 | 1 | Active | 1 | 2.2 | Active | Active |  | 
CN(CCCN)CCCNC(=O)CCNC(=O)c1cc(NC(=O)c2cc(NC(=O)c3cc(NC(=O)c4cc(NC(=O)CCNC(=O)c5cc(NC(=O)c6cc(NC(=O)CCCNC(=O)c7cc(NC(=O)c8cc(NC(=O)c9cc(NC(=O)CCNC(=O)c%10cc(NC(=O)c%11cc(NC(=O)c%12nccn%12C)cn%11C)cn%10C)cn9C)cn8C)cn7C)cn6C)cn5C)cn4C)cn3C)cn2C)cn1C | 100 | 1100 | 700 | > 10000 | 100 | 1000 | 0.9 | Active | 0.9 | 2.7 | Active |  |  | 
CN(CCCN)CCCNC(=O)CCNC(=O)c1cc(NC(=O)c2cc(NC(=O)c3cc(NC(=O)CCNC(=O)c4cc(NC(=O)c5cc(NC(=O)c6cc(NC(=O)CCNC(=O)c7cc(NC(=O)c8cc(NC(=O)CCNC(=O)c9cc(NC(=O)c%10cc(NC(=O)CCCNC(=O)c%11cc(NC(=O)c%12cc(NC(=O)c%13cc(NC(=O)CCNC(=O)c%14cc(NC(=O)c%15cc(NC(=O)c%16nccn%16C)cn%15C)cn%14C)cn%13C)cn%12C)cn%11C)cn%10C)cn9C)cn8C)cn7C)n(C)c6)n(C)c5)n(C)c4)n(C)c3)n(C)c2)n(C)c1 | 36 | 350 | 56 | 1500 | 30 | 510 |  |  |  |  |  |  |  | 
CN(CCCN)CCCNC(=O)CCNC(=O)c1cc(NC(=O)c2cc(NC(=O)c3cc(NC(=O)c4cc(NC(=O)CCNC(=O)c5cc(NC(=O)c6cc(NC(=O)CCCNC(=O)c7cc(NC(=O)c8cc(NC(=O)c9cc(NC(=O)CCNC(=O)c%10cc(NC(=O)c%11cc(NC(=O)c%12nc(N=C(N(C)C)N(C)C)cn%12C)cn%11C)cn%10C)cn9C)cn8C)cn7C)cn6C)cn5C)cn4C)cn3C)cn2C)cn1C | 300 | > 10000 | 200 | > 10000 | 130 | 900 | 1.2 | Active | 1.1 | 3.2 |  |  | inactive | Active

From ChEMBL document CHEMBL4190170, “Improved Antiviral Activity of a Polyamide Against High-Risk Human Papillomavirus Via N-Terminal Guanidinium Substitution” (Medchemcomm, 2016)
